This note sets out measurements from ChEMBL document CHEMBL4390664, “3,5-Diaryl-1H-pyrazolo[3,4-b]pyridines as potent tubulin polymerization inhibitors: Rational design, synthesis and biological evaluation” (Eur J Med Chem, 2019).

The test system of one test is HeLa. Briefly: Antiproliferative activity against human HeLa cells assessed as reduction in cell growth incubated for 72 hrs by MTT assay. Format: functional, cell-based. (In general: Tetrazolium assays rely on reduction of a dye to a coloured formazan, in cell work by metabolically active cells.)
The next test relates to A549. Kind of test: Antiproliferative activity against human A549 cells assessed as reduction in cell growth incubated for 72 hrs by MTT assay. Format: functional, cell-based. The settings on record: A549, 72 h.
Test [1] has as its system SGC-7901. Briefly: Antiproliferative activity against human SGC7901 cells assessed as reduction in cell growth incubated for 72 hrs by MTT assay. The test is classed as functional, cell-based. The settings on record: SGC-7901, 72 h.
Test [2] relates to SGC-7901. Kind of test: Cell cycle arrest in human SGC7901 cells assessed as accumulation of G2/M cell population at 26 nM incubated for 12 hrs by flow cytometry analysis (reference value: 24.47%). The test is classed as functional.
The target of test [3] is T1, Tubulin (Sus scrofa) (UniProt P02554+P02550). Kind of test: Inhibition of porcine brain tubulin polymerization at 12.5 to 100 uM measured at 1 min intervals for 80 mins by fluorimetry.
Test [4] relates to SGC-7901. Kind of test: Induction of morphological changes in human SGC7901 cells assessed as formation of multinucleated cells at 26 nM incubated for 24 hrs by immunofluorescence assay. The test is classed as functional, cell-based. Put shortly:
(§1)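 SGC-7901 cells were exposed to compound at 26 or 36 nM for 24 h, then immunostained. Microtubules and unassembled tubulin were stained green and nuclei blue. Microtubule network and cell morphology were examined by fluorescence imaging.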

The next test concerns L929. Kind of test: Cytotoxicity against mouse L929 cells assessed as reduction in cell growth incubated for 72 hrs by MTT assay. Format: cell-based. The settings on record: L929, 72 h.
Test [5] deals with T1, Tubulin (Sus scrofa). Briefly: Inhibition of porcine brain tubulin polymerization measured at 1 min intervals for 80 mins by fluorimetry.
The subject of test [6] is SGC-7901. Briefly: Induction of morphological changes in human SGC7901 cells assessed as destruction of cytoskeleton at 26 nM incubated for 24 hrs by immunofluorescence assay. The test is classed as functional, cell-based. Put shortly:
as §1

The subject of test [7] is SGC-7901. Kind of test: Induction of morphological changes in human SGC7901 cells assessed as cell rounding at 26 nM incubated for 24 hrs by immunofluorescence assay. The test is classed as functional, cell-based. Put shortly: as §1
The subject of test [8] is SGC-7901. Briefly: Cell cycle arrest in human SGC7901 cells assessed as decrease of G1 cell population at 36 nM incubated for 0 to 72 hrs by flow cytometry analysis. The test is classed as functional, cell-based.
The test system of test [9] is SGC-7901. Kind of test: Induction of morphological changes in human SGC7901 cells assessed as destruction of cytoskeleton at 36 nM incubated for 24 hrs by immunofluorescence assay. Format: functional, cell-based. An outline of the steps: as §1
Test [10] addresses T1, Tubulin (Sus scrofa). Kind of test: Inhibition of porcine brain tubulin polymerization at 10 uM measured at 1 min intervals for 80 mins by fluorimetry.
Test [11] concerns SGC-7901. Kind of test: Induction of morphological changes in human SGC7901 cells assessed as cell rounding at 36 nM incubated for 24 hrs by immunofluorescence assay. Format: functional, cell-based. Put shortly: as §1
Test [12] deals with SGC-7901. Briefly: Induction of multinucleated cell formation in human SGC7901 cells at 36 nM incubated for 0 to 72 hrs by flow cytometry analysis. Format: functional, cell-based. On the technique in general: Flow cytometry measures light scatter and fluorescence of single cells or particles in a stream.
In test [13] the test system is SGC-7901. Kind of test: Cell cycle arrest in human SGC7901 cells assessed as increase of G2/M cell population at 36 nM incubated for 0 to 72 hrs by flow cytometry analysis. Format: functional, cell-based.
Test [14] relates to SGC-7901. Kind of test: Induction of morphological changes in human SGC7901 cells assessed as formation of multinucleated cells at 36 nM incubated for 24 hrs by immunofluorescence assay. Format: functional, cell-based. Put shortly:
as §1

pIC50: −log10 of the molar value. Activity calls are given as the source filed them. The calls are words filed in the database; no cut-off is given here.

T1 sequence (P02550 whole entry, looked up): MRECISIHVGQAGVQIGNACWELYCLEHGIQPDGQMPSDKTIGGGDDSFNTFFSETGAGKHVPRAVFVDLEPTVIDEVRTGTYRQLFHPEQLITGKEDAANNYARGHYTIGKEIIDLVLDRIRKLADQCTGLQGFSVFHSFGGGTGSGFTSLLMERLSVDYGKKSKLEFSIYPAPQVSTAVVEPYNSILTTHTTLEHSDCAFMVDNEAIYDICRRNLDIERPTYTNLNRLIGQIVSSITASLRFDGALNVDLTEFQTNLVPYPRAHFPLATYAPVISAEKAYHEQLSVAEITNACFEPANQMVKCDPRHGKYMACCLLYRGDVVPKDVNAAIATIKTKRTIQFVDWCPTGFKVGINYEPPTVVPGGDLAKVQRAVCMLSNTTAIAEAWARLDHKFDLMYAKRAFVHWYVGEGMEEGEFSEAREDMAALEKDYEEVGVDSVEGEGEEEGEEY
T1 sequence (P02554 whole entry, looked up): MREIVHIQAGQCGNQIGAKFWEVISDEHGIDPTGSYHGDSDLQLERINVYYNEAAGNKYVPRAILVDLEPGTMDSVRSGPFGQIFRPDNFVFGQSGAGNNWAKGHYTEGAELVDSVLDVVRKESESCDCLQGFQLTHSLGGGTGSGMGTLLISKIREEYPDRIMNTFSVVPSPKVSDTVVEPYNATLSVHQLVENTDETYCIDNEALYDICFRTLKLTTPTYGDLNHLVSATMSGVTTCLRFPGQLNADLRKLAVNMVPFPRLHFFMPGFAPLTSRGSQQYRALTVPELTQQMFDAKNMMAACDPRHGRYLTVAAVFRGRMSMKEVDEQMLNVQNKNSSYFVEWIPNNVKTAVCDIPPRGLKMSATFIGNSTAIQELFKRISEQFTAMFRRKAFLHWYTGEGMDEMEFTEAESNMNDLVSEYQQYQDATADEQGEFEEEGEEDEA

Take `COc1cc(-c2n[nH]c3ncc(-c4cccc(C)c4)cc23)cc(OC)c1OC`: the pIC50 (commonly the IC50 on a negative log10 scale, so that one unit is a factor of ten) was 7.07 in the test on HeLa, below 4.52 with A549 and 7.29 with SGC-7901 [1].

For the compound `COc1ccc(-c2n[nH]c3ncc(-c4ccc(C)cc4)cc23)cc1`, the pIC50 in the test on HeLa, with A549 and in the test with SGC-7901 [1] was below 4.52 in each case.

With `COc1cc(-c2n[nH]c3ncc(-c4ccc(F)cc4N)cc23)cc(OC)c1OC`, the pIC50 was 7.09 in the test with HeLa, 5.88 in the test with A549 and 6.40 with SGC-7901 [1].

`COc1ccc(-c2cnc3[nH]nc(-c4cc(OC)c(OC)c(OC)c4)c3c2)cc1`: the pIC50 was 6.55 with HeLa, below 4.52 with A549 and 6.89 with SGC-7901 [1].

Take `CNc1cc(C)ccc1-c1cnc2[nH]nc(-c3cc(OC)c(OC)c(OC)c3)c2c1`: the pIC50 in the test with HeLa is 5.42; in the test with A549, 5.03; with SGC-7901 [1], 5.20.

For `COc1ccc(-c2n[nH]c3ncc(-c4ccc(C)cc4)cc23)cc1OC`, the pIC50 in the test with HeLa, with A549 and in the test on SGC-7901 [1] was below 4.52 throughout.

Regarding `COc1cc(-c2n[nH]c3ncc(-c4ccc(Br)cc4N)cc23)cc(OC)c1OC`, the pIC50 was 5.58 in the test on HeLa, 5.07 in the test with A549 and 5.26 in the test with SGC-7901 [1].

Consider `COc1cc(-c2n[nH]c3ncc(-c4ccc(C)cc4N)cc23)cc(OC)c1OC`, for which the pIC50 was 6.80 with HeLa, 5.11 in the test with A549 and 6.64 in the test on SGC-7901 [1].

For `COc1ccc(-c2n[nH]c3ncc(-c4ccc(C)cc4N)cc23)cc1OC`, the pIC50 in the test with HeLa, in the test with A549 and in the test with SGC-7901 [1] was below 4.52 each time.

As for `COc1cc(-c2n[nH]c3ncc(-c4ccc(Br)cc4)cc23)cc(OC)c1OC`, the pIC50 with HeLa was 4.96; in the test on A549 it was 4.76; with SGC-7901 [1], 4.70.

In the case of `COc1ccc(N)c(-c2cnc3[nH]nc(-c4cc(OC)c(OC)c(OC)c4)c3c2)c1`, the pIC50 in the test with HeLa was 5.31; in the test on A549, 4.99; with SGC-7901 [1] it was 5.02.

Turning to `COc1cc(-c2n[nH]c3ncc(-c4ccccc4N)cc23)cc(OC)c1OC`, the pIC50 in the test on HeLa was 5.59; with A549 it was 5.85; in the test with SGC-7901 [1], 5.36.

As to `COc1cc(-c2n[nH]c3ncc(-c4ccc(C)cc4)cc23)cc(OC)c1OC`, the pIC50 in the test on HeLa was 7.35; in the test on A549 it was 7.09; in the test with L929, 4.43; in the test with SGC-7901 [1], 7.89. Moreover, in the test with SGC-7901 [2], the Activity is listed as 59.62%. For the same compound, at Tubulin (Sus scrofa) [3], the inhibition result was “Active”. The result in the test on SGC-7901 [4], in the test on SGC-7901 [6] and in the test on SGC-7901 [7] was Active. Moreover, at Tubulin (Sus scrofa) [5], the inhibition result was “Dose-dependent effect”.

As to `COc1cc(-c2n[nH]c3ncc(-c4ccc(F)cc4)cc23)cc(OC)c1OC`, the pIC50 in the test with HeLa was 6.05; in the test on A549 it was below 4.52; in the test on SGC-7901 [1] it was 5.64.

With `CNc1cc(Cl)ccc1-c1cnc2[nH]nc(-c3cc(OC)c(OC)c(OC)c3)c2c1`, the pIC50 in the test with HeLa was 5.19; with A549 it was 4.85; in the test with SGC-7901 [1], 5.07.

Turning to `COc1ccc(-c2n[nH]c3ncc(-c4ccc(C)cc4N)cc23)cc1`, the pIC50 with HeLa, in the test on A549 and in the test on SGC-7901 [1] was below 4.52 in each case.

With `COc1cccc(-c2cnc3[nH]nc(-c4cc(OC)c(OC)c(OC)c4)c3c2)c1`, the negative-log IC50 (pIC50) is 6.34 in the test on HeLa, 5.12 in the test with A549 and 5.72 in the test with SGC-7901 [1].

With `COc1ccc(-c2cnc3[nH]nc(-c4cc(OC)c(OC)c(OC)c4)c3c2)c(N)c1`, the figures for the pIC50 in the test on HeLa, in the test on A549 and in the test on SGC-7901 [1] were 5.84, 5.27 and 5.43, respectively.

With `CNc1cc(F)ccc1-c1cnc2[nH]nc(-c3cc(OC)c(OC)c(OC)c3)c2c1`, the pIC50 in the test with HeLa was 5.78; with A549, 5.37; with SGC-7901 [1] it was 5.42.

As for `COc1cc(-c2n[nH]c3ncc(-c4cc(C)ccc4N)cc23)cc(OC)c1OC`, the values for the pIC50 in the test on HeLa, in the test on A549 and in the test on SGC-7901 [1] were 6.42, 5.35 and 6.21, respectively.

As to `COc1cc(-c2n[nH]c3ncc(-c4ccc(Cl)cc4)cc23)cc(OC)c1OC`, the pIC50 was 6.06 in the test on HeLa, 4.84 in the test with A549 and 5.32 in the test with SGC-7901 [1].

As for `COc1cc(C(=O)c2csc(-c3ccccc3)n2)cc(OC)c1OC`, the pIC50 in the test with HeLa is 7.62; with L929, 4.59; in the test with SGC-7901 [1], 7.74. Further, the result with SGC-7901 [8], in the test on SGC-7901 [9], with SGC-7901 [11], in the test with SGC-7901 [12], in the test on SGC-7901 [13] and in the test on SGC-7901 [14] was Active. Besides, the inhibition result on Tubulin (Sus scrofa) [10] was “Active”.

As to `COc1cc(-c2n[nH]c3ncc(-c4ccccc4)cc23)cc(OC)c1OC`, the figures for the pIC50 in the test with HeLa, with A549 and with SGC-7901 [1] were 7.24, 6.19 and 7.43, respectively.

With `COc1cc(-c2n[nH]c3ncc(-c4ccc(Cl)cc4N)cc23)cc(OC)c1OC`, the pIC50 with HeLa is 6.44; in the test with A549, 5.49; in the test with SGC-7901 [1] it was 6.24.
